Data: ChEMBL document CHEMBL1926562, “Design, synthesis and biological activity of sphingosine kinase 2 selective inhibitors” (Bioorg Med Chem, 2012)

Tests used:
Sphingosine kinase 1 [1] = biological target: T1, Sphingosine kinase 1 (Homo sapiens, UniProt Q9NYA1); experiment: Inhibition of human SphK1 expressed in baculovirus infected Sf9 insect cells assessed as remaining activity using sphingosine and [gamma-(32)P]-ATP as substrate at 100 uM by scintillation proximity counting
Outline: (§1)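 Enzyme source: supernatant (10,000×g) of homogenized Sf9 cells infected with recombinant virus for 72 h, 2-3 μg protein per reaction. Sphingosine substrate at 10 μM for SphK1 and 5 μM for SphK2. Initial screen used inhibitor at 100 μM, with some compounds at 10 μM. Read-out is percent of remaining kinase activity, averaged over three experiments.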

[2] = biological target: T2, Sphingosine kinase 2 (Mus musculus) (UniProt Q9JIA7); experiment: Inhibition of mouse SphK2 expressed in baculovirus infected Sf9 insect cells assessed as remaining activity using sphingosine and [gamma-(32)P]-ATP at 100 uM by scintillation proximity counting; outline: as §1
T2 sequence (whole entry): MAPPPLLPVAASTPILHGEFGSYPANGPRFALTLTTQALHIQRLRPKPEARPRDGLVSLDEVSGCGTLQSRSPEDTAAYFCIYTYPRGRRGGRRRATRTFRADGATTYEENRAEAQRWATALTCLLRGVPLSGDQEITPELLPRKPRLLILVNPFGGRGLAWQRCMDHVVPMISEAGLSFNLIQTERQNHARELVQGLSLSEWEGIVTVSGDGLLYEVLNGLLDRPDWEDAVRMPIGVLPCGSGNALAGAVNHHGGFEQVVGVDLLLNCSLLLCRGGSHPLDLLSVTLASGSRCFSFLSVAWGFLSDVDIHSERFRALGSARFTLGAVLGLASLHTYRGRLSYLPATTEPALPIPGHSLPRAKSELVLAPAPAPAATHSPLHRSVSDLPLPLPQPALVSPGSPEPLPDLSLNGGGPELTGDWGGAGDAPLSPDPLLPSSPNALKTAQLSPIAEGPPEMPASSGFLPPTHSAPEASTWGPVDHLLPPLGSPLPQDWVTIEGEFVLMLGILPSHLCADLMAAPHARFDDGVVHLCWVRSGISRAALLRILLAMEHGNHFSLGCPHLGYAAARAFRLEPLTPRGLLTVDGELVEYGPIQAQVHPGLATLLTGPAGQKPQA

Sphingosine kinase 2 = biological target: T3, Sphingosine kinase 2 (Mus musculus, UniProt Q9JIA7); experiment: Inhibition of mouse SphK2 expressed in baculovirus infected Sf9 insect cells using sphingosine and [gamma-(32)P]-ATP by scintillation proximity assay
T3 sequence (Q9JIA7 whole entry): T2 sequence (whole entry)

Sphingosine kinase 1 [3] = biological target: T1, Sphingosine kinase 1; experiment: Inhibition of human SphK1 expressed in baculovirus infected Sf9 insect cells using sphingosine and [gamma-(32)P]-ATP by scintillation proximity assay
Outline: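 Ki calculated as Ki = [I]/(K′m/Km – 1), using a sphingosine Km of 10 μM for SphK1 and 5 μM for SphK2. Enzyme came from infected Sf9 cell extract (10,000×g supernatant, 2-3 μg protein).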

[4] = Selectivity ratio of Ki/Km for human SphK1 to Ki/Km for mouse SphK2
Outline: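 Selectivity calculated as (Ki/Km)SphK1 divided by (Ki/Km)SphK2, with sphingosine Km taken as 10 μM for SphK1 and 5 μM for SphK2.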

T1 sequence (Q9NYA1 whole entry): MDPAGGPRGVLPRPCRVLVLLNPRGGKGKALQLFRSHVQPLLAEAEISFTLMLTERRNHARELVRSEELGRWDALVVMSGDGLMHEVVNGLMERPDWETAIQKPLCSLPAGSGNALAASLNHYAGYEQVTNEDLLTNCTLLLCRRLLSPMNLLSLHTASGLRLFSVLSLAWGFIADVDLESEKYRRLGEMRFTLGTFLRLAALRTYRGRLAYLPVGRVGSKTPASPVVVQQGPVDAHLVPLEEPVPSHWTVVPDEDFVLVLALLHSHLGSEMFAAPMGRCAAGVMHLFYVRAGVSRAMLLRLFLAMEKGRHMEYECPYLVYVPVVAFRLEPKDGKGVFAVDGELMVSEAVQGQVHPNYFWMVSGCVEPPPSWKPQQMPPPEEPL

Activity (Sphingosine kinase 1 [1]) [%]	Activity [2] [%]	Ki (Sphingosine kinase 2) [µM]	Ki (Sphingosine kinase 1 [3]) [µM]	Selectivity ratio [4]	SMILES
91.8	100				C=CCN[C@H]1CC[C@@H](c2ccc(CCCCCCCC)cc2)CC1
10.5	3	14	70	2.5	CCCCCCCCc1ccc([C@H]2CC[C@H]([N+](C)(C)CCO)CC2)cc1
75.6	18.3				CCCCCCCCc1ccc([C@H]2CC[C@@H](NCCC)CC2)cc1
25.7	8.3				CCCCCCCCc1ccc([C@H]2CC[C@H]([N+](C)(C)Cc3ccccc3)CC2)cc1
101	101				CCCCCCCCc1ccc(C2CCC(=CC(=O)OC)CC2)cc1 (stereo unspecified)
22.4	8.9				CCCCCCCCc1ccc([C@H]2CC[C@@H](NCCO)CC2)cc1
83.9	50.8				CCCCCCCCc1ccc([C@H]2CC[C@@H](N(C)C)CC2)cc1
46.3	9	27	40	0.74	CCCCCCCCc1ccc([C@H]2CC[C@H](N(C)C)CC2)cc1
65	77				CCCCCCCCc1ccc([C@H]2CC[C@H](NC3CC3)CC2)cc1
113	70.9				CCCCCCCCc1ccc([C@H]2CC[C@H](O)CC2)cc1
100	66.7				CCCCCCCCc1ccc(C2CCC(=CCO)CC2)cc1 (stereo unspecified)
130	56.5				CCCCCCCCc1ccc(C2CCC(=NO)CC2)cc1 (stereo unspecified)
49.1	11.5	33	> 100		CCCCCCCCc1ccc([C@H]2CC[C@H]([N+](C)(C)C(C)C)CC2)cc1
101	61.8				CCCCCCCCc1ccc(C2CCC(N)(C#N)CC2)cc1 (stereo unspecified)
19	5.7				C=CCN[C@H]1CC[C@H](c2ccc(CCCCCCCC)cc2)CC1
33	23				CCCCCCCCc1ccc([C@H]2CC[C@H](NCc3ccncc3)CC2)cc1
83.9	53.3				CCCCCCCCc1ccc([C@H]2CC[C@H](NCc3ccccc3)CC2)cc1

Activity (Sphingosine kinase 1 [1]) [%]	Activity [2] [%]	Ki (Sphingosine kinase 2) [µM]	Ki (Sphingosine kinase 1 [3]) [µM]	Selectivity ratio [4]	SMILES
113	116				CCCCCCCCc1ccc([C@H]2CC[C@@H](NC3CC3)CC2)cc1
100	60.6				CCCCCCCCc1ccc([C@H]2CC[C@@H](NCCCC)CC2)cc1
109	100				C#CCN[C@H]1CC[C@H](c2ccc(CCCCCCCC)cc2)CC1
30.4	2.1				C=CC[N+](C)(C)[C@H]1CC[C@H](c2ccc(CCCCCCCC)cc2)CC1
24.6	23.9				CCCCCCCCc1ccc([C@H]2CC[C@H](NC(C)C)CC2)cc1
90	16.5				CCCCCCCCc1ccc([C@H]2CC[C@@H](NC(C)C)CC2)cc1
69.8	5.4	40	> 100		CCCCCCCCc1ccc([C@H]2CC[C@@H](NC)CC2)cc1
20.5	20.1				CCCCCCCCc1ccc([C@H]2CC[C@H](NCCCC)CC2)cc1
100	52.7				CCCCCCCCc1ccc(C2CCC(O)(C[N+](=O)[O-])CC2)cc1 (stereo unspecified)
113	101				CCCCCCCCc1ccc([C@H]2CC[C@@H](N(C)C(C)C)CC2)cc1
98.4	67.2				CCCCCCCCc1ccc([C@H]2CC[C@@H](NCc3ccccc3)CC2)cc1
90.7	65.5				CCCCCCCCc1ccc([C@H]2CC[C@@H](N(C)CCC)CC2)cc1
100	101				C#CCN[C@H]1CC[C@@H](c2ccc(CCCCCCCC)cc2)CC1
15.8	5.5				CCCCCCCCc1ccc([C@H]2CC[C@H](NCCC)CC2)cc1
77	45.9				CCCCCCCCc1ccc([C@H]2CC[C@H](N(C)CCC)CC2)cc1
15.7	7.7				CCCCCCCCc1ccc([C@H]2CC[C@H](NC)CC2)cc1
